Source: article PMC3574193 (Journal of medicinal chemistry, 2013)
“Also recorded” adds a separate entry of the source. Blank lines part the entries; values can stand above or below the compound they belong to.

Assays:
[1] = Preliminary half-life studies in rats; type: in vivo; details: data not shown
[2] = cited from earlier work
human Trx W31A mutant = target: T1, human Trx W31A mutant (Homo sapiens, UniProt P10599, W31A); assay: In vitro thioredoxin activity assay with W31A mutant; type: biochemical; details: W31A mutant of human Trx
T1 sequence (P10599 1-105 W31A): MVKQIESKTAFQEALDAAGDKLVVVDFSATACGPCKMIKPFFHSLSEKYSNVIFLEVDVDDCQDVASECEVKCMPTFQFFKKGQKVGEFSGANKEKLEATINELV
In short: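 Pre-reduced enzyme was desalted by spin column, quantified by A280 and used within 2 h. It was reacted with test compound, 10 µM each, in 0.1 M phosphate-citrate pH 6.0 at room temperature. Aromatic product accumulation was fitted exponentially for kinh/Ki.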

[3] = target: T2, extracellular TG2 in T84 enterocytic cells (Homo sapiens, UniProt P21980); assay: Trx-mediated TG2 activation in T84 enterocytic cells; type: cell-based; details: 25 µM ERW1041E
T2 sequence (P21980 1-687): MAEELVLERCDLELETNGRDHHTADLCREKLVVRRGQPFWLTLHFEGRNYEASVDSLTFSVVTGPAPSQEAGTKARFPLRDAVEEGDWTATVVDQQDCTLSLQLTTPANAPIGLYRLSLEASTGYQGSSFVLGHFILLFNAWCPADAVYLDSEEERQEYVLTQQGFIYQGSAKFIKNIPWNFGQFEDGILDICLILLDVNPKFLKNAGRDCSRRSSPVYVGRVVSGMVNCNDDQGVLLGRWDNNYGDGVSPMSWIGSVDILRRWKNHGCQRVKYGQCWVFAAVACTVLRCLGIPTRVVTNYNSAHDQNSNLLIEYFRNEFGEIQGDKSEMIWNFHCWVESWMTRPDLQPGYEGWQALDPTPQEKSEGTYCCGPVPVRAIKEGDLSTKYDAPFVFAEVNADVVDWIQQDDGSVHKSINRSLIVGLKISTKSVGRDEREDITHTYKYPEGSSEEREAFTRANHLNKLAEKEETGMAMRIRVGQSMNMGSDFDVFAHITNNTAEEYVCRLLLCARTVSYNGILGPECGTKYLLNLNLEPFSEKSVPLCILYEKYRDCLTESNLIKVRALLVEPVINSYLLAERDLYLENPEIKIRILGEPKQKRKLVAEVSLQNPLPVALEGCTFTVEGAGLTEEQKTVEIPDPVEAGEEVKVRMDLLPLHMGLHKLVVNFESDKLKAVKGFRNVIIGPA

half-life in rats [1]: short half-life
SMILES: CCC(C)SSc1ncc[nH]1 (stereo not shown) [Compound 1, 2-(sec-butyldisulfanyl)-1H-imidazole]
half-life in humans [2]: extremely short half-life

kinh/Ki with W31A Trx (human Trx W31A mutant): 23700 M⁻¹ s⁻¹
SMILES: CCC(C)SSc1nc2ccccc2[nH]1 (stereo not shown) [Compound 14, 2-(sec-butyldisulfanyl)-1H-benzo[d]imidazole]

SMILES: O=C(NC[C@@H]1CC(Br)=NO1)[C@@H]1CCCN1C(=O)OCc1cnc2ccccc2c1 [ERW1041E, (S)-quinolin-3-ylmethyl 2-((((S)-3-bromo-4,5-dihydroisoxazol-5-yl)methyl)carbamoyl)pyrrolidine-1-carboxylate]
effect on Trx mediated 5BP incorporation [3]: fully suppressed; also recorded: completely blocked
